Test results from ChEMBL document CHEMBL1134622, “Piperazine-based CCR5 antagonists as HIV-1 inhibitors. II. Discovery of 1-[(2,4-dimethyl-3-pyridinyl)carbonyl]-4- methyl-4-[3(S)-methyl-4-[1(S)-[4-(trifluoromethyl)phenyl]ethyl]-1-piperazinyl]- piperidine N1-oxide (Sch-350634), an orally bioavailable, potent CCR5 antagonist” (J Med Chem, 2001).

What was measured:
[1] = target: T1, C-C chemokine receptor type 5 (Homo sapiens, UniProt P51681); experiment: Binding affinity towards C-C chemokine receptor type 5
T1 sequence (P51681 whole entry): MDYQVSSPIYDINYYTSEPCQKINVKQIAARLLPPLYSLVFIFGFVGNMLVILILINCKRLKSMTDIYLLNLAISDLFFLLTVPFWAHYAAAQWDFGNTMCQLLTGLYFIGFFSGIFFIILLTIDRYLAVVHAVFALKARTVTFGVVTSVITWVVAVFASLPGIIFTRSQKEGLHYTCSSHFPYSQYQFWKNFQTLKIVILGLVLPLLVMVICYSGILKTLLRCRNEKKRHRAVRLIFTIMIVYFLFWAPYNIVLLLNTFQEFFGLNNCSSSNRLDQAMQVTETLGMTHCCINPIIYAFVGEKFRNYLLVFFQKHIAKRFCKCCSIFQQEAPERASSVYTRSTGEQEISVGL
Method in brief: (§1)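 CCR5 Ki in nM. Standard error 10%; assay-to-assay variability 2-3-fold.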

Rattus norvegicus = experiment: Pharmacokinetic characterization measured on oral blood levels in rat at 10 mg/kg (0-6 hr); assay type: ADME, organism-based; set-up: time < 6 hr, dose 10 mg/kg, route oral; settings: in vivo
Method in brief: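 Rats given compound orally at 10 mg/kg. Plasma concentrations followed over 6 h. Blood levels expressed as AUC (0-6 h) of the concentration-time plot, in ng/mL h.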

U-87 MG [2] = experiment: Inhibition of the entry of HIV-1 reporter virus (ADA) into U-87 cells; assay type: functional, cell-based, U-87MG ATCC; settings: Homo sapiens
Method in brief: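 Single-cycle infectivity assay in U-87 cells with HIV-1 reporter virus (ADA). IC50 is the concentration giving 50% inhibition of viral entry. 95% confidence limit within 1 log; intra-assay variation under 0.5 log.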

U-87 MG [3] = experiment: Inhibition of the entry of HIV-1 reporter virus (JrF1) into U-87 cells; assay type: functional, cell-based, U-87MG ATCC; settings: Homo sapiens
Method in brief: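 Entry of HIV-1 reporter virus (JrFl) into U-87 cells. IC50 is the concentration inhibiting entry by 50%. 95% confidence limit within 1 log; intra-assay variation under 0.5 log.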

Canis familiaris [4] = experiment: Area under concentration curve in Beagle dogs after iv administration (0-24 hr); assay type: ADME, organism-based, Canis lupus familiaris; set-up: time < 24 hr, route intravenous; settings: dog, in vivo
Method in brief: (§2)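 Beagle dogs and cynomolgus monkeys. IV dose 1 mg/kg. Oral dose 3 mg/kg in dog, 10 mg/kg in monkey. Plasma sampled over 0-24 h. […] Bioavailability is dose-corrected from oral vs iv AUC.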

Cynomolgus monkey [5] = experiment: Area under concentration curve in cynomolgus monkey after iv administration; assay type: ADME, organism-based, Macaca fascicularis; settings: in vivo; method in brief: as §2
Cynomolgus monkey [6] = experiment: Area under concentration curve in cynomolgus monkey after oral administration; assay type: ADME, organism-based, Macaca fascicularis; settings: in vivo; method in brief: as §2
[7] = Bioavailability in dog after oral administration.; assay type: ADME, organism-based, Canis lupus familiaris; settings: in vivo, read-out: BA; method in brief: as §2
[8] = Bioavailability in monkey after oral administration.; assay type: ADME, organism-based; settings: simiiformes, in vivo, read-out: BA; method in brief: as §2
[9] = Maximum plasma concentration after oral administration in dog; assay type: ADME, organism-based, Canis lupus familiaris; set-up: route oral; method in brief: as §2
[10] = Maximum plasma concentration after oral administration in monkey; assay type: ADME, organism-based; set-up: route oral; settings: simiiformes; method in brief: as §2
[11] = Time required for the maximum plasma concentration in rat blood levels at 10 mg/kg; assay type: ADME, organism-based; set-up: dose 10 mg/kg
[12] = target: T1, C-C chemokine receptor type 5; experiment: Binding affinity at C-C chemokine receptor type 5; method in brief: as §1
[13] = target: T2, Muscarinic acetylcholine receptor M2 (Homo sapiens, UniProt P08172); experiment: Binding affinity against muscarinic acetylcholine receptor M2
T2 sequence (P08172 whole entry): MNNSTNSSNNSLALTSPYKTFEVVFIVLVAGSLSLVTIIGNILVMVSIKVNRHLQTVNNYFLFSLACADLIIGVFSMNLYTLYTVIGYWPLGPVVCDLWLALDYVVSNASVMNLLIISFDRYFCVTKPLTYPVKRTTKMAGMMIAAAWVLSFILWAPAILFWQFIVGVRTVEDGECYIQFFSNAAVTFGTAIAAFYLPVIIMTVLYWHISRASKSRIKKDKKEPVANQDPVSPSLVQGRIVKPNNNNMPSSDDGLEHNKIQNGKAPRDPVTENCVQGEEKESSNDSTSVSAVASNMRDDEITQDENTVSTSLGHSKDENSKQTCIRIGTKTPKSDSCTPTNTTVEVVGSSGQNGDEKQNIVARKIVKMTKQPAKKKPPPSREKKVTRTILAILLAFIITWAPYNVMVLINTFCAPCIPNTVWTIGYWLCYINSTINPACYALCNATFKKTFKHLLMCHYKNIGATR

[14] = Plasma concentration after 0 hours of intravenous administration in dog; assay type: ADME, organism-based, Canis lupus familiaris; settings: read-out: Co; method in brief: as §2
[15] = Plasma concentration after 0 hours of intravenous administration in cunomolgus monkey; assay type: ADME, organism-based, Macaca fascicularis; settings: cynomolgus monkey; method in brief: as §2
Canis familiaris [16] = experiment: Area under concentration curve in Beagle dogs after oral administration (0-24 hr); assay type: ADME, organism-based, Canis lupus familiaris; set-up: time < 24 hr, route oral; settings: dog, in vivo; method in brief: as §2
[17] = Plasma concentration after 6 hours of oral administration in rat; assay type: ADME, organism-based; settings: read-out: C6h
[18] = Half life determined after iv administration to dog; assay type: ADME, organism-based, Canis lupus familiaris; settings: in vivo; method in brief: as §2
[19] = Time required for the maximum plasma concentration in rat.; assay type: ADME, organism-based
[20] = Half life determined after iv administration to monkey; assay type: ADME, organism-based; settings: simiiformes, in vivo; method in brief: as §2
[21] = target: T1, C-C chemokine receptor type 5; experiment: Inhibitory activity against C-C chemokine receptor type 5; method in brief: as §1

Row | Ki [1] [nM] | AUC (Rattus norvegicus) [ng·h/mL] | IC50 (U-87 MG [2]) [nM] | Structure (SMILES) | further results
1 | 440 | – | – | Cc1cccc(C)c1C(=O)N1CCC(N2CCN(Cc3ccc(I)cc3)CC2)CC1 | –
2 | 5 | 2540 | 3.2 | Cc1cccc(O)c1C(=O)N1CCC(C)(N2CCN([C@@H](C)c3ccc(C(F)(F)F)cc3)[C@@H](C)C2)CC1 | –
3 | 15 | 384 | 4 | Cc1cccc(O)c1C(=O)N1CCC(C)(N2CCN([C@@H](C)c3ccc(S(C)(=O)=O)cc3)[C@@H](C)C2)CC1 | –
4 | 20 | – | – | Cc1cccc(C)c1C(=O)N1CCC(N2CCN([C@@H](C)c3ccc(I)cc3)[C@@H](C)C2)CC1 | IC50 (U-87 MG [3]): 7 nM
5 | 5 | 447 | 0.8 | C[C@H]1CN(C2(C)CCN(C(=O)c3c(N)cccc3Cl)CC2)CCN1[C@@H](C)c1ccc(S(C)(=O)=O)cc1 | –
6 | 3 | – | 0.5 | Cc1cccc(C)c1C(=O)N1CCC(C)(N2CCN([C@@H](C)c3ccc(S(C)(=O)=O)cc3)[C@@H](C)C2)CC1 | –
7 | 12 | 1980 | 2 | C[C@H]1CN(C2(C)CCN(C(=O)c3c(N)cccc3Cl)CC2)CCN1[C@@H](C)c1ccc(I)cc1 | –
8 | – | 3900 | 0.5 | Cc1ccnc(C)c1C(=O)N1CCC(C)(N2CCN([C@@H](C)c3ccc(C(F)(F)F)cc3)[C@@H](C)C2)CC1 | AUC (Canis familiaris [4]): 1610 ng·h/mL; AUC (Cynomolgus monkey [5]): 996 ng·h/mL; AUC (Cynomolgus monkey [6]): 2740 ng·h/mL; bioavailability [7]: 33%; bioavailability [8]: 27.5%; Cmax [9]: 226 ng/mL; Cmax [10]: 281 ng/mL; Tmax [11]: 1.5 h; Ki [12]: 2.3 nM; Ki [13]: 2500 nM; concentration at 0 h [14]: 346 ng/mL; C0 at 0 h [15]: 390 ng/mL; AUC (Canis familiaris [16]): 1580 ng·h/mL
9 | 62 | – | – | Cc1cccc(C)c1C(=O)N1CCC(C)(N2CCN(Cc3ccc(I)cc3)CC2)CC1 | –
10 | 1 | 922 | 0.4 | Cc1cccc(C)c1C(=O)N1CCC(C)(N2CCN([C@@H](C)c3ccc(C(F)(F)F)cc3)[C@@H](C)C2)CC1 | –
11 | 5 | 822 | 1 | Cc1cccc(C)c1C(=O)N1CCC(C)(N2CCN([C@@H](C)c3ccc(I)cc3)[C@@H](C)C2)CC1 | –
12 | 30 | – | – | Cc1cccc(C)c1C(=O)N1CCC(N2CCN(Cc3ccc(I)cc3)[C@@H](C)C2)CC1 | –
13 | – | 9240 | 1 | Cc1cc[n+]([O-])c(C)c1C(=O)N1CCC(C)(N2CCN([C@@H](C)c3ccc(C(F)(F)F)cc3)[C@@H](C)C2)CC1 | AUC (Canis familiaris [4]): 3240 ng·h/mL; AUC (Cynomolgus monkey [5]): 2610 ng·h/mL; AUC (Cynomolgus monkey [6]): 15400 ng·h/mL; concentration at 6 h [17]: 1300 ng/mL; bioavailability [7]: 65%; bioavailability [8]: 59%; half-life [18]: 360 min; Cmax [9]: 690 ng/mL; Cmax [10]: 1420 ng/mL; Tmax [19]: 2.5 h; Ki [12]: 7 nM; Ki [13]: 250 nM; half-life [20]: 240 min; AUC (Canis familiaris [16]): 6290 ng·h/mL
14 | 23 | – | – | Cc1cccc(C)c1C(=O)N1CCC(N2CCN([C@@H](C)c3ccc(Br)cc3)[C@@H](C)C2)CC1 | IC50 [21]: 6 nM
15 | 5 | 1870 | 1.2 | C[C@H]1CN(C2(C)CCN(C(=O)c3c(N)cccc3Cl)CC2)CCN1[C@@H](C)c1ccc(C(F)(F)F)cc1 | –
16 | 8 | – | – | Cc1cccc(C)c1C(=O)N1CCC(C)(N2CCN(Cc3ccc(I)cc3)[C@@H](C)C2)CC1 | IC50 (U-87 MG [3]): 2.7 nM
17 | 275 | – | – | Cc1cccc(C)c1C(=O)N1CCC(N2CCN([C@@H](C)c3ccccc3)[C@@H](C)C2)CC1 | –
18 | 7 | 2810 | 1 | Cc1cccc(O)c1C(=O)N1CCC(C)(N2CCN([C@@H](C)c3ccc(I)cc3)[C@@H](C)C2)CC1 | –
